Results as given in ChEMBL document CHEMBL1275331, “Discovery of a novel 5-HT(3) antagonist/5-HT(1A) agonist 3-amino-5,6,7,8-tetrahydro-2-{4-[4-(quinolin-2-yl)piperazin-1-yl]butyl}quinazolin-4(3H)-one (TZB-30878) as an orally bioavailable agent for irritable bowel syndrome” (J Med Chem, 2010).
Active and inactive are the calls of the source. The calls are words filed in the database; no cut-off is given here.

Key:
[1] = Drug level in Sprague-Dawley rat brain at 3 mg/kg, po after 8 hrs by HPLC analysis; format: ADME, organism-based; set-up: dose 3 mg/kg, route oral; settings: read-out: Drug uptake
Procedure, shortened: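 Total compound concentration was measured in brain and blood at 2, 4 and 8 h after a single oral 3 mg/kg dose. Brain/blood ratio was also derived. Values are mean ± SD of three rats.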

Adenosine receptor A1 = Adenosine receptor A1 (Homo sapiens, UniProt P30542); test: Displacement of [3H]DPCPX from human recombinant adenosine A1 receptor
[2] = molecular target: Neuropeptide Y receptor type 2 (Homo sapiens, UniProt P49146); test: Displacement of [125I]peptide YY from NPY2 receptor in human KAN-TS cells; format: cell-based
Neuropeptide Y receptor type 2, sequence (P49146 whole entry): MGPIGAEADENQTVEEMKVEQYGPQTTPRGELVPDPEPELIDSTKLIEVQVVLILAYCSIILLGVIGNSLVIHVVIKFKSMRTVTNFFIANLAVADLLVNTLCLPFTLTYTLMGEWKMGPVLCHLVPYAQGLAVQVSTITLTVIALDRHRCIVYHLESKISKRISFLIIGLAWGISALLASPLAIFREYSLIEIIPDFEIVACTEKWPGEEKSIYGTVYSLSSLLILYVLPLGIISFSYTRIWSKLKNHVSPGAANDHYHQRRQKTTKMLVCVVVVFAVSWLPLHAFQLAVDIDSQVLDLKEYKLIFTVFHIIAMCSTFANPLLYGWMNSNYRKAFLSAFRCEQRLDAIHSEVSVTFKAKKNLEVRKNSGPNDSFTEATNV

[3] = molecular target: 5-hydroxytryptamine receptor 1B (Rattus norvegicus, UniProt P28564); test: Displacement of [125I]CYP from rat cerebral cortex 5HT1B receptor in presence of 30 uM propranolol; format: tissue-based
5-hydroxytryptamine receptor 1B, sequence (P28564 whole entry): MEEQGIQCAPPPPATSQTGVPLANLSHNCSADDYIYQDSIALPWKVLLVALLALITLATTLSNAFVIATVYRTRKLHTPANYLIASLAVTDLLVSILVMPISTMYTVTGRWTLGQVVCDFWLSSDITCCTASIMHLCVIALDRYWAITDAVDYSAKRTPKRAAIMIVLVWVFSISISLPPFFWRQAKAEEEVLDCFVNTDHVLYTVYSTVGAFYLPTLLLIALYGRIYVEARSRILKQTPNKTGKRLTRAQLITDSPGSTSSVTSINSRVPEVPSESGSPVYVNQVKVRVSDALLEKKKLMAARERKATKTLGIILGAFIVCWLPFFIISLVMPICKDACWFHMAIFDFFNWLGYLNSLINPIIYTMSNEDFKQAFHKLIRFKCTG

Adenosine receptor A3 = Adenosine receptor A3 (Homo sapiens, UniProt P0DMS8); test: Displacement of [125I]AB-MECA from human recombinant adenosine A3 receptor
Mu-type opioid receptor = Mu-type opioid receptor (Homo sapiens, UniProt P35372); test: Displacement of [3H]DAMGO from human recombinant mu opioid receptor
Mu-type opioid receptor, sequence (P35372 whole entry): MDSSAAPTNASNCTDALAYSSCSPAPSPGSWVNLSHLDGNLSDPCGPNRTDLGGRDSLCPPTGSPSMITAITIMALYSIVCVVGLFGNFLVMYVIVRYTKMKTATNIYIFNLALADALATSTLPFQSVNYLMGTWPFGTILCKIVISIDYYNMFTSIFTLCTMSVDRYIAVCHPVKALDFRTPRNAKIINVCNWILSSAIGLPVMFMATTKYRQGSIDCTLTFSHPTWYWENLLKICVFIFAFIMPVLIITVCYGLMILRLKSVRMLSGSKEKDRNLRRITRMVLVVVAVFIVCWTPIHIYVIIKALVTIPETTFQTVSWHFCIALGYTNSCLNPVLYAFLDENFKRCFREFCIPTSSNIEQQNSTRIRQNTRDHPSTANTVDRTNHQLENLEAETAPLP

Rattus norvegicus [4] = test: Reduction in wrap restraint stress-induced defecation in rat diarrhea-predominant irritable bowel syndrome model at 1 to 10 mg/kg, po administered 1 hr prior to induction of stress; format: functional, organism-based
Procedure, shortened: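 Lightly anesthetized rats had upper bodies wrapped with adhesive tape, then returned to observation cages; feces counted 1 h after wrapping. Compound or vehicle given orally 1 h before restraint; unwrapped animals as normal group. n = 8 per group, mean (SD); Wilcoxon and nonparametric Dunnett's tests.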

Adenosine receptor A2a = Adenosine receptor A2a (Homo sapiens, UniProt P29274); test: Displacement of [3H]CGS21680 from human recombinant adenosine A2A receptor
Adenosine receptor A2a, sequence (P29274 whole entry): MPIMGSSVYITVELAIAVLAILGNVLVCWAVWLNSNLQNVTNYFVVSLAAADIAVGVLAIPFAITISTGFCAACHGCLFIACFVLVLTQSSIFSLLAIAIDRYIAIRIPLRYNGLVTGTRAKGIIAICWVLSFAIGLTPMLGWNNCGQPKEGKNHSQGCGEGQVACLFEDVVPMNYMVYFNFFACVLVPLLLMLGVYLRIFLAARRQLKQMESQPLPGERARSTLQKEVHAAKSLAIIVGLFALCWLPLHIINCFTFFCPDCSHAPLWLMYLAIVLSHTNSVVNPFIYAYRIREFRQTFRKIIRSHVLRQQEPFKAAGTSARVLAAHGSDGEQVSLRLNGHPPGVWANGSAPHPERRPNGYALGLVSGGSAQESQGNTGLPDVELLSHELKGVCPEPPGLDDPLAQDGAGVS

Neuromedin-K receptor = Neuromedin-K receptor (Homo sapiens, UniProt P29371); test: Displacement of [3H]SR142801 from human recombinant NK3 receptor
Neuromedin-K receptor, sequence (P29371 whole entry): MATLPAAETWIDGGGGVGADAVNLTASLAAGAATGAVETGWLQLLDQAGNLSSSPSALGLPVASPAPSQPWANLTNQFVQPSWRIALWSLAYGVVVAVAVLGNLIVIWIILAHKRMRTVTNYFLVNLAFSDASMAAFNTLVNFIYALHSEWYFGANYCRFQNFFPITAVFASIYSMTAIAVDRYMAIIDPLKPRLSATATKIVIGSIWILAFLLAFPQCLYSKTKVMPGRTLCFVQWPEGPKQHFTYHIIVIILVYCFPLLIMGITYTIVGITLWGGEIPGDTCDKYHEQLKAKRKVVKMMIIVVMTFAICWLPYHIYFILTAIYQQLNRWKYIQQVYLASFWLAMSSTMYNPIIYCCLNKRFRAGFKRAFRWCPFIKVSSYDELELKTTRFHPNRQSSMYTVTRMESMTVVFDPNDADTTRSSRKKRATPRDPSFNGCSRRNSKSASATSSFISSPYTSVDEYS

Rattus norvegicus [5] = test: Reduction in wrap restraint stress-induced defecation in WAY-100635-treated rat diarrhea-predominant irritable bowel syndrome model at 0.3 to 3 mg/kg, ip administered 20 mins following addition of 5HT1A receptor antagonist WAY-100635; format: functional, organism-based
Procedure, shortened: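 Rats received saline (with diluted HCl) or WAY-100635 sc; 20 min later compound or vehicle ip. Five minutes after, lightly anesthetized rats were wrapped for 1 h and feces counted. n = 8 per group, mean (SD); Wilcoxon and nonparametric Dunnett's tests.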

[6] = molecular target: T1, 5-hydroxytryptamine receptor 1A (Homo sapiens, UniProt P08908); test: Agonist activity at human cloned 5HT1A receptor expressed in CHO cells assessed as stimulation of [35S]GTPgammaS binding after 30 mins by liquid scintillation counting; format: functional, cell-based
T1 sequence (P08908 whole entry): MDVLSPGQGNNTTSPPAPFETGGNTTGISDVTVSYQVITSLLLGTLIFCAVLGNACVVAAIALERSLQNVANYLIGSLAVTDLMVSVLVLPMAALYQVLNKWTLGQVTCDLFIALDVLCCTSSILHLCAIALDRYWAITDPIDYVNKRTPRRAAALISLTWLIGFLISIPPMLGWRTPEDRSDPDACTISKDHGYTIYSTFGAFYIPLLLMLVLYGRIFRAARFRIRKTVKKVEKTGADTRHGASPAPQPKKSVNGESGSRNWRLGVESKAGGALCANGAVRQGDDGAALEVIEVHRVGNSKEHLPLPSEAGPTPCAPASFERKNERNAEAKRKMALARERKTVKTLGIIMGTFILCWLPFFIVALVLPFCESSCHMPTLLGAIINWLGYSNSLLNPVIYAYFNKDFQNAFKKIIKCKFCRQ
Procedure, shortened: (§1)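 Membranes from CHO cells expressing human 5-HT1A were diluted in 20 mM HEPES/3 mM MgCl2/120 mM NaCl, pH 7.4. They were preincubated with 20 μM GDP and test drug for 20 min at 30 °C, then held on ice for 15 min. [35S]GTPγS (100 pM) was added for 30 min at 30 °C. Samples were filtered, washed with cold HEPES/MgCl2 buffer, and bound radioactivity counted; EC50 and Emax reported.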

[7] = molecular target: T2, 5-hydroxytryptamine receptor 1A (Homo sapiens) (UniProt P08908); test: Agonist activity at human cloned 5HT1A receptor expressed in CHO cells assessed as stimulation of [35S]GTPgammaS binding at 900 uL after 30 mins by liquid scintillation counting; format: functional, cell-based; procedure, shortened: as §1
T2 sequence (whole entry): T1 sequence (P08908 whole entry)

[8] = molecular target: Muscarinic acetylcholine receptor M3 (Homo sapiens, UniProt P20309); test: Displacement of [3H]4-DAMP from human recombinant muscarinic M3 receptor
Muscarinic acetylcholine receptor M3, sequence (P20309 whole entry): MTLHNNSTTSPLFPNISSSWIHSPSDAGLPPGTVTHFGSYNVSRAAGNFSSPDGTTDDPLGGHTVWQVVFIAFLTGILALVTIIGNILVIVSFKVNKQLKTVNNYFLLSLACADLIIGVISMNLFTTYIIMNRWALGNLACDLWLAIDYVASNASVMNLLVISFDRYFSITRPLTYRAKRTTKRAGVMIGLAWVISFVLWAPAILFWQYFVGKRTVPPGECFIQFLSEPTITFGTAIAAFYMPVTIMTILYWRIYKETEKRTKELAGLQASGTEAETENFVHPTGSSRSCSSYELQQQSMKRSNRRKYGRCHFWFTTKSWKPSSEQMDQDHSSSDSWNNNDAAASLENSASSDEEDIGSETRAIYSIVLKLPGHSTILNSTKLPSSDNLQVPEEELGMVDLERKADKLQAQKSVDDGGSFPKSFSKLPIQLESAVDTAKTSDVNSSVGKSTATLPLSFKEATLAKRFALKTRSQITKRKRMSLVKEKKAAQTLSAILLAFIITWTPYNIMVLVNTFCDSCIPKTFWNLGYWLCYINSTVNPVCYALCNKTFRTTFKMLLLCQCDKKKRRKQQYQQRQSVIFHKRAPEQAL

[9] = molecular target: T3, 5-hydroxytryptamine receptor 3A (Homo sapiens, UniProt P46098); test: Binding affinity to human 5HT3 receptor
T3 sequence (P46098 whole entry): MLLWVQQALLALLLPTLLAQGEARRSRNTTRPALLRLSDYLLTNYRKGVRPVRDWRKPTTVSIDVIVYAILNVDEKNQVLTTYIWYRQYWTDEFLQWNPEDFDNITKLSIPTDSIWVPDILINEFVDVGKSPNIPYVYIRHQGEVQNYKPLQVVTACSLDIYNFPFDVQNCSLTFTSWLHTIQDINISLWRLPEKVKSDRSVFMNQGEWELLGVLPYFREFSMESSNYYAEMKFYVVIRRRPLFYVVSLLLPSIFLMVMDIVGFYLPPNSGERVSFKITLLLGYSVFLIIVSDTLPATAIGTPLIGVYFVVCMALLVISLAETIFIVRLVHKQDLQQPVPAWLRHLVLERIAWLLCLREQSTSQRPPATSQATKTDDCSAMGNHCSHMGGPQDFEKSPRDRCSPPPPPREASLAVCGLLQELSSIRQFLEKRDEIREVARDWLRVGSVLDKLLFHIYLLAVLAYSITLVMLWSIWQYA
Procedure, shortened: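 HEK-293 membranes expressing human 5-HT3 were incubated with 0.5 nmol/L [3H]BRL-43694 (final) for 60 min at 25 °C. Buffer: 50 mM Tris-HCl, 5 mM MgCl2, 1 mM EDTA, pH 7.5. Compound came from 270 μmol/L DMSO stock, diluted in buffer. Filtration was through GF/B presoaked in 0.5% polyethyleneimine, with two cold Tris washes. Run in duplicate or triplicate; percent inhibition calculated.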

[10] = Displacement of [3H]DADLE from human recombinant delta2 opioid receptor
Histamine H2 receptor = Histamine H2 receptor (Homo sapiens, UniProt P25021); test: Displacement of [125I]APT from human recombinant histamine H2 receptor
Histamine H2 receptor, sequence (P25021 whole entry): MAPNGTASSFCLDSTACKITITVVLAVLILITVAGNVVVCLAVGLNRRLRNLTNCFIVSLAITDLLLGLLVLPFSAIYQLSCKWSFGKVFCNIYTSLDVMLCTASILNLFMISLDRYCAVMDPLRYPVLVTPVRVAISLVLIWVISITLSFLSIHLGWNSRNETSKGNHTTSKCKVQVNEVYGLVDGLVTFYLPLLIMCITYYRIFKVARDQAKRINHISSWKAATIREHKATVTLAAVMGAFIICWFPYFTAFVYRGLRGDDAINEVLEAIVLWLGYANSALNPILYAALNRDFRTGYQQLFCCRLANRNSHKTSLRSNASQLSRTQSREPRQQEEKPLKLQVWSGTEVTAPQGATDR

[11] = molecular target: 5-hydroxytryptamine receptor 4 (Cavia porcellus, UniProt O70528); test: Inhibition of guinea pig 5HT4 receptor
5-hydroxytryptamine receptor 4, sequence (O70528 whole entry): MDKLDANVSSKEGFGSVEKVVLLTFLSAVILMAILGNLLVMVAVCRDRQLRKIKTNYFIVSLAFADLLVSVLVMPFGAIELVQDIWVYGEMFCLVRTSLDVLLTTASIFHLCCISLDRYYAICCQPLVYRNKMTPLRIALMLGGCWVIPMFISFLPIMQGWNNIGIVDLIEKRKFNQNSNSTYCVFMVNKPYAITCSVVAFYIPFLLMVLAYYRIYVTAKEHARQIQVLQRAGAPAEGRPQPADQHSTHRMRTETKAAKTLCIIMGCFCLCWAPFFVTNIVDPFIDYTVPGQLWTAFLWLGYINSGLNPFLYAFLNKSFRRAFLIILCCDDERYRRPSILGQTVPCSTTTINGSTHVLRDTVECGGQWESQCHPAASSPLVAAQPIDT

[12] = Displacement of [3H]GABA from rat cerebral cortex GABA(A) receptor; format: tissue-based
[13] = molecular target: Adrenergic receptor alpha-2 (Rattus norvegicus, UniProt P22086+P19328+P22909); test: Displacement of [3H]RX821002 from rat cerebral cortex alpha2 adrenergic receptor; format: tissue-based
D(2) dopamine receptor = D(2) dopamine receptor (Homo sapiens, UniProt P14416); test: Inhibition of human dopamine D2 receptor
D(2) dopamine receptor, sequence (P14416 whole entry): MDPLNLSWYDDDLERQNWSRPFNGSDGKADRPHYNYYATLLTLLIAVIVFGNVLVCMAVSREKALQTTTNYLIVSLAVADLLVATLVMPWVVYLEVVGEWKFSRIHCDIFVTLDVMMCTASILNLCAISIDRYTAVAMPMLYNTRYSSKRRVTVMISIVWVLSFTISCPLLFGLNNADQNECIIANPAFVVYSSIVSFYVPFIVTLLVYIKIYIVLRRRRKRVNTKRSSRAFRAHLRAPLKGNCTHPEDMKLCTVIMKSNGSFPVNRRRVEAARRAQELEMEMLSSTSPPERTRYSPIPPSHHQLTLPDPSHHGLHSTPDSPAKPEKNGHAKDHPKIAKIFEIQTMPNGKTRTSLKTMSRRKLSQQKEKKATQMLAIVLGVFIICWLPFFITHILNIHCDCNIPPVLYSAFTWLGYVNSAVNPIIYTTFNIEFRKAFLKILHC

Histamine H1 receptor = Histamine H1 receptor (Homo sapiens, UniProt P35367); test: Displacement of [3H]pyrilamine from human recombinant histamine H1 receptor
Histamine H1 receptor, sequence (P35367 whole entry): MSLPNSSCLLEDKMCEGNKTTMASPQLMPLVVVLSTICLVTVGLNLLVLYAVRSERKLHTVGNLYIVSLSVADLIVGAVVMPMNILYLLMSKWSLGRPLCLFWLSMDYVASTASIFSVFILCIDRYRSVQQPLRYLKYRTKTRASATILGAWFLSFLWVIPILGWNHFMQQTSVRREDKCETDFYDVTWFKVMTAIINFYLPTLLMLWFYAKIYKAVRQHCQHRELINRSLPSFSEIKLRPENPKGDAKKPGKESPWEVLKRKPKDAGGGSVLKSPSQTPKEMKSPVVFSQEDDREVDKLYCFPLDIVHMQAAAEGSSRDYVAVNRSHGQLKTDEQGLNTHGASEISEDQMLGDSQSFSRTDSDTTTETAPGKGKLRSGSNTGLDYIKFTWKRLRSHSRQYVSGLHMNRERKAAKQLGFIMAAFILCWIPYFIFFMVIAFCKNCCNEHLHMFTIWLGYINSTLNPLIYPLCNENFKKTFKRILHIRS

[14] = molecular target: Beta-1 adrenergic receptor (Homo sapiens, UniProt P08588); test: Displacement of [3H](-)CGP12177 from human recombinant beta-1 adrenergic receptor
Beta-1 adrenergic receptor, sequence (P08588 whole entry): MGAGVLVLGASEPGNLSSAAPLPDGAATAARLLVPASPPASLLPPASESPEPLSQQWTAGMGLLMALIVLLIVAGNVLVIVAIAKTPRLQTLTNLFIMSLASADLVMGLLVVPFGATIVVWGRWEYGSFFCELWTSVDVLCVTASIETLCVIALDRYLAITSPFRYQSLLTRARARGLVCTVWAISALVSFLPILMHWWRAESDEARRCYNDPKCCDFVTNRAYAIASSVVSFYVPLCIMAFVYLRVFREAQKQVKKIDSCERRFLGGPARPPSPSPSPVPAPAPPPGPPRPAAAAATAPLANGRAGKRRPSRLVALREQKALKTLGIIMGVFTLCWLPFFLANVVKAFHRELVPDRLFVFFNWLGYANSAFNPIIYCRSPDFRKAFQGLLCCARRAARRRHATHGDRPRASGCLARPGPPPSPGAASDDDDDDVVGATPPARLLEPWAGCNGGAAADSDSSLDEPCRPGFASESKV

With `Nn1c(CCCCN2CCN(c3ccc4ccccc4n3)CC2)nc2c(c1=O)CCCC2` the concentration at 8 h [1] was 56.4 nM, the IC50 (Adenosine receptor A1) was > 1000 nM and the IC50 [2] was > 1000 nM. The IC50 [3] was > 1000 nM, the IC50 (Adenosine receptor A3) was > 1000 nM and the IC50 (Mu-type opioid receptor) was > 1000 nM. For the same molecule, the inhibition (Rattus norvegicus [4]) was “Active”, the IC50 (Adenosine receptor A2a) was > 1000 nM and the IC50 (Neuromedin-K receptor) was > 1000 nM. The inhibition (Rattus norvegicus [5]) was “inactive”, the EC50 [6] was 22.3 nM and the Emax [7] was 99.8%. For the same molecule, the IC50 [8] was > 1000 nM, the Ki [9] was 4.72 nM and the IC50 [10] was > 1000 nM. The IC50 (Histamine H2 receptor) was > 1000 nM, the IC50 [11] was > 1000 nM and the IC50 [12] was > 1000 nM. For the same molecule, the IC50 [13] was > 1 ×10⁻⁶ mol/L, the IC50 (D(2) dopamine receptor) was > 100 nM and the IC50 (Histamine H1 receptor) was 1000 nM. The IC50 [14] was > 1000 nM.
